The results in this text go back to ChEMBL document CHEMBL3992541, “Combined treatment with zingerone and its novel derivative synergistically inhibits TGF-β1 induced epithelial-mesenchymal transition, migration and invasion of human hepatocellular carcinoma cells” (2017).

Active and inactive are the calls of the source. The calls are words filed in the database; no cut-off is given here.

Experiment [1] concerns SNU-182. The experiment in a line: Inhibition of TGFbeta1-induced epithelial-mesenchymal transition in human SNU182 cells assessed as reduction in downregulation of E-cadherin expression preincubated for 2 hrs followed by TGFbeta1 addition measured after 48 hrs in presence of (E)-1-(9-Ethyl-9H-carbazol-3-yl)-5-(4-hydroxy-3-methoxyphenyl)pent-1-en-3-one by Western blot method. In kind it is functional, cell-based. In short, it runs like this:
(§1)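 SNU182 cells pretreated 2 h with single agents (12.5 or 40 µM) or the mixture (20 and 40 µM), then stimulated with TGF-β1 5 ng/ml for 48 h. E-cadherin and Snail protein detected by Western blot, with GAPDH as loading control.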
A general note: In western blotting, separated proteins are transferred to a membrane and probed.

Experiment [2] relates to SNU-182. The experiment can be described thus: Growth inhibition of human SNU182 cells at <50 uM in presence of (E)-1-(9-Ethyl-9H-carbazol-3-yl)-5-(4-hydroxy-3-methoxyphenyl)pent-1-en-3-one after 48 hrs by CCK8 assay. In kind it is functional, cell-based. In general terms: Tetrazolium dyes change colour on reduction, which living cells bring about.
Experiment [3] relates to SNU-182. The experiment in a line: Inhibition of TGFbeta1-induced epithelial-mesenchymal transition in human SNU182 cells assessed as reduction in mesenchymal phenotype preincubated for 2 hrs followed by TGFbeta1 addition measured after 48 hrs in presence of (E)-1-(9-Ethyl-9H-carbazol-3-yl)-5-(4-hydroxy-3-methoxyphenyl)pent-1-en-3-one. In kind it is functional, cell-based. In short, it runs like this: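 Cells preincubated 2 h in serum-free medium with the mixture (20 and 40 µM), then treated with TGF-β1 5 ng/ml for 48 h. Morphology (spindle-like, elongated shape, scattering) assessed by microscopy.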

Experiment [4] concerns the target Transcription factor Jun (Homo sapiens) (UniProt P05412). The experiment in a line: Inhibition of TGFbeta1-induced AP-1 binding activity in human SNU182 cells at 20 to 40 uM measured after 48 hrs in presence of (E)-1-(9-Ethyl-9H-carbazol-3-yl)-5-(4-hydroxy-3-methoxyphenyl)pent-1-en-3-one by luciferase reporter gene assay. In kind it is cell-based. In short, it runs like this:
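SNU182 transfected with pGL4.44-AP-1-RE-Luc or empty pGL4.44, pretreated with the mixture (20 and 40 µM), then stimulated with TGF-β1 or DMSO. Luciferase reporter activity read. Mean±SD of triplicates.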
(In a reporter assay the amount or activity of a reporter protein is the signal.)

Experiment [5] relates to SNU-182. The experiment can be described thus: Inhibition of TGFbeta1-induced epithelial-mesenchymal transition in human SNU182 cells assessed as reduction in MMP9 activity measured after 48 hrs in presence of (E)-1-(9-Ethyl-9H-carbazol-3-yl)-5-(4-hydroxy-3-methoxyphenyl)pent-1-en-3-one by gelatin zymography assay. In kind it is functional, cell-based. In short, it runs like this: (§2)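 Cells serum-starved overnight in 0.2% FBS medium, then left untreated or given TGF-β 5 ng/ml and/or the mixture for 48 h. MMP-2 and MMP-9 activity in conditioned medium determined by gelatin zymography.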

The subject of experiment [6] is SNU-182. The experiment can be described thus: Inhibition of TGFbeta1-induced epithelial-mesenchymal transition in human SNU182 cells assessed as reduction in MMP9 activity measured after 48 hrs in presence of zingerone by gelatin zymography assay. The class given is functional, cell-based. The procedure, abridged:
as §2

For experiment [7], the system named is SNU-182. The experiment in a line: Growth inhibition of human SNU182 cells assessed as cell survival at 12.5 uM after 48 hrs by CCK8 assay relative to control. In kind it is functional. The note with it: SNU-182, 48 h, read-out: Survival. The procedure, abridged:
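SNU182 human hepatocellular carcinoma cells were exposed to compound at 6.25, 12.5, 25, 50 and 100 µM in serum-free DMEM for 48 h. Viability was read by CCK-8, where WST-8 is reduced by cellular dehydrogenases to a soluble formazan, and expressed as survival relative to vehicle control. Values are mean±SD of triplicates.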

Experiment [8] concerns SNU-182. The experiment in a line: Inhibition of TGFbeta1-induced invasion in human SNU182 cells at 40 uM measured after 48 hrs in presence of zingerone by microscopic method. In kind it is functional, cell-based. The procedure, abridged: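 Matrigel invasion chamber: SNU182 cells in the inner chamber received TGF-β1 with or without the mixture for 48 h. Cells on the lower surface stained, imaged at 200×, and counted. Mean±SD of triplicates.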

Experiment [9] concerns SNU-182. The experiment in a line: Inhibition of TGFbeta1-induced epithelial-mesenchymal transition in human SNU182 cells assessed as reduction in upregulation of N-cadherin expression preincubated for 2 hrs followed by TGFbeta1 addition measured after 48 hrs in presence of zingerone by Western blot method. The class given is functional, cell-based. The procedure, abridged: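 Pretreatment of SNU182 cells with the mixture at 20 and 40 µM for 2 h in serum-free medium, followed by TGF-β1 5 ng/ml for 48 h. N-cadherin and Snail detected by Western blot against GAPDH.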

Experiment [10] relates to SNU-182. The experiment in a line: Inhibition of TGFbeta1-induced epithelial-mesenchymal transition in human SNU182 cells assessed as reduction in downregulation of E-cadherin expression at 12.5 uM preincubated for 2 hrs followed by TGFbeta1 addition measured after 48 hrs by Western blot method. The class given is functional, cell-based. In short, it runs like this: as §1

Experiment [11] concerns the target Mitogen-activated protein kinase; ERK1/ERK2 (Homo sapiens) (UniProt P27361+P28482). The experiment in a line: Inhibition of TGFbeta1-induced p44/42 MAPK phosphorylation in human SNU182 cells measured after 48 hrs in presence of zingerone by Western blot method. The class given is cell-based. The procedure, abridged: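 SNU182 cells incubated 48 h with TGF-β1 5 ng/ml alone or together with the mixture at 20 and 40 µM, then lysed. Phospho-p42/44 MAPK detected by Western blot, with total p42/44 MAPK as loading control.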

The species named for experiment [12] is Homo sapiens. The experiment in a line: Inhibition of TGFbeta1-induced NF-kB nuclear translocation in human SNU182 cells preincubated for 2 hrs followed by TGFbeta1 addition measured after 12 hrs in presence of zingerone by Western blot method. The class given is cell-based. In short, it runs like this: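 Mixture added to SNU182 cells for 2 h before TGF-β1 for 12 h. Cytosolic and nuclear fractions analysed by Western blot for NF-κB, with COX4 as cytosolic and Lamin B1 as nuclear marker.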

Experiment [13] deals with SNU-182. The experiment can be described thus: Inhibition of TGFbeta1-induced epithelial-mesenchymal transition in human SNU182 cells assessed as reduction in upregulation of Snail expression preincubated for 2 hrs followed by TGFbeta1 addition measured after 48 hrs in presence of zingerone by Western blot method. The class given is functional, cell-based. The procedure, abridged:
as §1

Experiment [14] deals with SNU-182. The experiment in a line: Growth inhibition of human SNU182 cells after 48 hrs by CCK8 assay. The class given is functional, cell-based.
Experiment [15] relates to SNU-182. The experiment can be described thus: Inhibition of TGFbeta1-induced migration in human SNU182 cells at 40 uM measured after 48 hrs in presence of zingerone by wound healing assay. In kind it is functional, cell-based. In short, it runs like this:
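Wound healing: SNU182 monolayers at about 90% confluence scratched with a pipette tip and washed. Medium with TGF-β1, with or without 40 µM mixture, then added. Wound imaged at 0 and 48 h; relative motility from cell surface area. Mean±SD of triplicates.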

The test system of experiment [16] is SNU-182. The experiment in a line: Inhibition of TGFbeta1-induced epithelial-mesenchymal transition in human SNU182 cells assessed as reduction in MMP2 mRNA expression at 12.5 uM preincubated for 2 hrs followed by TGFbeta1 addition measured after 48 hrs by qRT-PCR method. The class given is functional, cell-based. In short, it runs like this: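 SNU182 cells pretreated 2 h with single agents (12.5 or 40 µM) or the mixture (20 or 40 µM), then TGF-β 5 ng/ml for 48 h. MMP-2 and MMP-9 mRNA measured by RT-PCR with densitometry and by qRT-PCR, fold change by the 2^-ΔΔCt method. Mean±SD of triplicates.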

Sequence of Transcription factor Jun (Homo sapiens) (P05412 whole entry): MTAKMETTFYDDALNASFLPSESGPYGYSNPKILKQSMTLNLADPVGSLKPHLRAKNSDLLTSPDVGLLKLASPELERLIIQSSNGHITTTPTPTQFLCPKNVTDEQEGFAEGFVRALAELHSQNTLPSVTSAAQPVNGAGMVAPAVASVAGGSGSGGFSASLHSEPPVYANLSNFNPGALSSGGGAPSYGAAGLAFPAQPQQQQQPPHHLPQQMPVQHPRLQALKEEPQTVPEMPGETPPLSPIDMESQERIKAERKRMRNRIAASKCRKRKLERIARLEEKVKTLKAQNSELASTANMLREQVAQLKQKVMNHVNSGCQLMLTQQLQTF
Sequence of Mitogen-activated protein kinase; ERK1/ERK2 (Homo sapiens) (P27361 whole entry, looked up): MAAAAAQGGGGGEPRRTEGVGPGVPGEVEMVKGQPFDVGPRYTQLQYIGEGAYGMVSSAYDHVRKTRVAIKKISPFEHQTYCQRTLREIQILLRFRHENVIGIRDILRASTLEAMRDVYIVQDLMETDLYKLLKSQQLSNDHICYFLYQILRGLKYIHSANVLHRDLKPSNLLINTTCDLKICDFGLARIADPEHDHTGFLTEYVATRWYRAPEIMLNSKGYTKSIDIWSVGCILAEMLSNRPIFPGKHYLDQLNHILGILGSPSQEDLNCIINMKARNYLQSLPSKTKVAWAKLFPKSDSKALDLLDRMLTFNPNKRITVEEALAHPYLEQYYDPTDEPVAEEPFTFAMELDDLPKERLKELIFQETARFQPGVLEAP
Sequence of Mitogen-activated protein kinase; ERK1/ERK2 (Homo sapiens) (P28482 whole entry, looked up): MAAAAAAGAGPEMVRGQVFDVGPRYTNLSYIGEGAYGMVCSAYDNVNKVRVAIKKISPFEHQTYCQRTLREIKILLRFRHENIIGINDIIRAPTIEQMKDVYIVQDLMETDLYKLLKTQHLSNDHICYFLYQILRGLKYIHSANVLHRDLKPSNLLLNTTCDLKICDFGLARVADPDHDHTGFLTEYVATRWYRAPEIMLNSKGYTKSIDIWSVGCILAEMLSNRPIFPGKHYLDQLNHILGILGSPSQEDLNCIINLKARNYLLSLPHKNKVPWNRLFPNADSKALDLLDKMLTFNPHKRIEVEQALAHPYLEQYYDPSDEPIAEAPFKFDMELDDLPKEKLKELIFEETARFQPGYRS

For `COc1cc(CCC(C)=O)ccc1O`, the inhibition entry in [1] and in experiment [3] was “Dose-dependent effect” each time. For the same compound, the “growth inhibition (GI)” value in [2] was “inactive”. Besides, the inhibition result in experiment [4] and in experiment [5] was “Active” in each case.

On to `CCn1c2ccccc2c2cc(/C=C/C(=O)CCc3ccc(O)c(OC)c3)ccc21`, for which the inhibition result in experiment [6], in experiment [8] and in [15] was “Active” throughout. The viability at 12.5 µM in experiment [7] was above 90%. For the same compound, the inhibition entry in [9], in experiment [11], in experiment [12] and in experiment [13] was “Dose-dependent effect” each time. The inhibition result in experiment [10] and in experiment [16] was “inactive” throughout. Further, the “growth inhibition (GI)” value in [14] was “Dose-dependent effect”.
